Experimental data of several laboratories.
Protocols differ between the studies behind these lines.
Sample: plasma

SMILES	host	route	dose	endpoint	result
C=CCn1c(=O)c2cnc(Nc3ccc(N4CCN(C)CC4)cc3)nc2n1-c1ccc2c(n1)[C@@](O)(CC)CC2	mouse	intravenous	3 mg/kg	clearance	54 mL/min/kg
Cc1ccc(OCC(=O)N[C@@H](Cc2c[nH]c3ccccc23)C(=O)OC(C)C)cc1	male Sprague-Dawley mouse	intravenous	10 mg/kg	clearance	5.5 mL/min/kg
Oc1ccc([C@@H]2Oc3ccc(O)cc3[C@@H]3CCC[C@@H]32)cc1	male C57BL/6 mouse	intravenous	1 mg/kg	clearance	1.67 mL/min
Cc1ncsc1-c1ccc([C@H](CC(=O)N2CC3(C2)CN(c2ccc(C#Cc4ccc(C(=O)N5CCC(n6cc(-c7ccc8c(c7)CCN8C(=O)Cc7cccc(OC(F)(F)F)c7)c7c(N)ncnc76)CC5)cc4)cn2)C3)NC(=O)[C@@H]2C[C@@H](O)CN2C(=O)[C@@H](NC(=O)C2(F)CC2)C(C)(C)C)cc1	male C57BL/6 mouse	intravenous	1 mg/kg	clearance	2.8 mL/min/kg
NCc1cc2c(cc1F)C(=O)N(C1CCC(=O)NC1=O)C2 (stereo not drawn)	male CD-1 mouse	intravenous	1 mg/kg	clearance	112 mL/min/kg
Cc1ncsc1-c1ccc([C@H](C)NC(=O)[C@@H]2C[C@@H](O)CN2C(=O)[C@@H](NC(=O)CCCCCCCCCCC(=O)NCCCn2cc(-c3ccc4c(c3)CCN4C(=O)Cc3cccc(OC(F)(F)F)c3)c3c(N)ncnc32)C(C)(C)C)cc1	mouse	intravenous	1 mg/kg	clearance	19.8 mL/min/kg
O=C1CCC(N2Cc3cc(C4CCN(Cc5ccccc5)CC4)ccc3C2=O)C(=O)N1 (stereo not drawn)	male CD-1 mouse	intravenous	1 mg/kg	clearance	48 mL/min/kg
Cc1nc2ccc(OCc3ccc(C(F)(F)F)cc3)cc2[nH]1	male BALB/c mouse	oral	10 mg/kg	CL/F	12.7 mL/min/kg
O=C1CCC(N2Cc3cc(CO)c(F)cc3C2=O)C(=O)N1 (stereo not drawn)	male CD-1 mouse	intravenous	1 mg/kg	clearance	52.9 mL/min/kg
CCCC[C@@H](NC(=O)[C@@H](Cc1cn(C(=O)OC)c2ccccc12)NC(=O)[C@H](CC(C)(C)C)NC(=O)N1[C@H](C)CCC[C@@H]1C)C(=O)O	male CD-1 mouse	intravenous	3 mg/kg	clearance	222 mL/min/kg
CN(C)C(=O)c1cc2cnc(Nc3ccc(-c4ccc5c(=O)cc(N6CCOCC6)oc5c4)cc3)nc2n1C1CCCC1	BALB/c mouse	oral	20 mg/kg	CL/F	120 mL/min/kg
Cc1cc(-c2ccnc3[nH]cc(F)c23)cc(F)c1[C@@]1(O)[C@H](C)CN(C(=O)CN)C[C@@H]1C	male CD-1 mouse	intravenous	1 mg/kg	clearance	0.775 mL/min/kg
Cc1ncsc1-c1ccc([C@H](C)NC(=O)[C@@H]2C[C@@H](O)CN2C(=O)[C@@H](NC(=O)CCCCCCCCC(=O)N2CCC(n3cc(-c4ccc5c(c4)CCN5C(=O)Cc4cccc(OC(F)(F)F)c4)c4c(N)ncnc43)CC2)C(C)(C)C)cc1	male C57BL/6 mouse	intravenous	1 mg/kg	clearance	13.3 mL/min/kg
Cc1cc(-c2ccnc3[nH]cc(F)c23)cc(F)c1[C@@]1(O)[C@H](C)CN(C2CCS(=O)(=O)CC2)C[C@@H]1C	male CD-1 mouse	intravenous	1 mg/kg	clearance	5.86 mL/min/kg
OCc1nc2ccc(NCc3ccc(C(F)(F)F)cc3)cc2[nH]1	male BALB/c mouse	oral	10 mg/kg	CL/F	61.2 mL/min/kg
